# Data reported in ChEMBL document CHEMBL4689842, “EUbOPEN Chemogenomics Library wave 1” (2021).
# Where “and” joins values, the source holds several entries; their conditions need not be identical. Equal values may be shown once.
# System: U2OS
# Assay: Multiplex assay against U2OS
# Format: toxicity, cell-based
# Settings: human
# Outline: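 Compound was added to live cells that had been stained at seeding with Hoechst33342, BioTracker Green Microtubule Cytoskeleton Dye, MitoTracker Red and Annexin V Alexa Fluor 680, and imaging followed on a CQ1 microscope at 37°C and 5% CO2. CellPathfinder machine-learning gating divided cells into Hoechst high-intensity objects or normal cells, normal cells into healthy, pyknosed or fragmented nuclei, and pyknosed cells into mitotic or apoptotic. Tubulin, mitochondrial-mass and membrane-permeability phenotypes are per cents of healthy-nucleus cells.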
# [1] = 12 h, 1 µM, compound concentration 1 uM, replicate 1
# [2] = 12 h, 1 µM, compound concentration 1 uM, replicate 2
# [3] = 12 h, 10 µM, compound concentration 10 uM, replicate 1
# [4] = 12 h, 10 µM, compound concentration 10 uM, replicate 2
# [5] = 24 h, 1 µM, compound concentration 1 uM, replicate 1
# [6] = 24 h, 1 µM, compound concentration 1 uM, replicate 2
# [7] = 24 h, 10 µM, compound concentration 10 uM, replicate 1
# [8] = 24 h, 10 µM, compound concentration 10 uM, replicate 2
# [9] = 48 h, 10 µM, compound concentration 10 uM, replicate 1
# [10] = 48 h, 10 µM, compound concentration 10 uM, replicate 2
compound,measurement,setting,value
COc1cc2nccc(Oc3ccc(NC(=O)Nc4cc(C)on4)c(Cl)c3)c2cc1OC.O,Population Apoptotic (%),[1],50% and 42%
same,Population Fragmented Nuclei (%),[1],7% and 3%
same,Population Healthy Nuclei (%),[1],86% and 89%
same,Population Membrane Permeable-Phenotype (%),[1],26%
same,Population Mitotic Cells (%),[1],50% and 57%
same,Population Normal (%),[1],95% and 98%
same,Population Pyknosed Nuclei (%),[1],6% and 7%
same,Total Cell Count,[1],193 and 192
same,Population Apoptotic (%),[2],0%
same,Population Fragmented Nuclei (%),[2],10% and 8%
same,Population Healthy Nuclei (%),[2],77% and 91%
same,Population Hoechst High Intensity Objects (%),[2],6% and 14%
same,Population Membrane Permeable-Phenotype (%),[2],25% and 19%
same,Population Mitochondria Different-Phenotype (%),[2],61% and 24%
same,Population Mitotic Cells (%),[2],0%
same,Population Normal (%),[2],93% and 85%
same,Population Pyknosed Nuclei (%),[2],12% and 0%
same,Population Tubulin-Different-Phenotype (%),[2],19%
same,Total Cell Count,[2],132 and 71
same,Population Apoptotic (%),[3],70%
same,Population Fragmented Nuclei (%),[3],16%
same,Population Healthy Nuclei (%),[3],57%
same,Population Hoechst High Intensity Objects (%),[3],11%
same,Population Membrane Permeable-Phenotype (%),[3],25%
same,Population Mitochondria Different-Phenotype (%),[3],96%
same,Population Mitotic Cells (%),[3],30%
same,Population Normal (%),[3],88%
same,Population Pyknosed Nuclei (%),[3],25%
same,Population Tubulin-Different-Phenotype (%),[3],100%
same,Total Cell Count,[3],152
same,Population Apoptotic (%),[4],71%
same,Population Fragmented Nuclei (%),[4],11%
same,Population Healthy Nuclei (%),[4],75%
same,Population Hoechst High Intensity Objects (%),[4],3%
same,Population Membrane Permeable-Phenotype (%),[4],36%
same,Population Mitochondria Different-Phenotype (%),[4],97%
same,Population Mitotic Cells (%),[4],28%
same,Population Normal (%),[4],96%
same,Population Pyknosed Nuclei (%),[4],12%
same,Population Tubulin-Different-Phenotype (%),[4],97%
same,Total Cell Count,[4],58
same,Population Apoptotic (%),[5],73% and 33%
same,Population Healthy Nuclei (%),[5],62% and 92%
same,Population Membrane Permeable-Phenotype (%),[5],42% and 15%
same,Population Mitotic Cells (%),[5],26% and 66%
same,Population Normal (%),[5],95% and 98%
same,Total Cell Count,[5],272 and 251
same,Population Apoptotic (%),[6],83% and 100%
same,Population Fragmented Nuclei (%),[6],17% and 9%
same,Population Healthy Nuclei (%),[6],58% and 89%
same,Population Hoechst High Intensity Objects (%),[6],15% and 9%
same,Population Membrane Permeable-Phenotype (%),[6],47% and 17%
same,Population Mitotic Cells (%),[6],16% and 0%
same,Population Normal (%),[6],84% and 90%
same,Population Pyknosed Nuclei (%),[6],24% and 0%
same,Total Cell Count,[6],159 and 78
same,Population Apoptotic (%),[7],82%
same,Population Fragmented Nuclei (%),[7],28%
same,Population Healthy Nuclei (%),[7],42%
same,Population Hoechst High Intensity Objects (%),[7],8%
same,Population Membrane Permeable-Phenotype (%),[7],61%
same,Population Mitochondria Different-Phenotype (%),[7],98%
same,Population Mitotic Cells (%),[7],17%
same,Population Normal (%),[7],91%
same,Population Pyknosed Nuclei (%),[7],29%
same,Population Tubulin-Different-Phenotype (%),[7],100%
same,Total Cell Count,[7],142
same,Population Apoptotic (%),[8],92%
same,Population Fragmented Nuclei (%),[8],16%
same,Population Healthy Nuclei (%),[8],60%
same,Population Hoechst High Intensity Objects (%),[8],3%
same,Population Membrane Permeable-Phenotype (%),[8],67%
same,Population Mitochondria Different-Phenotype (%),[8],100%
same,Population Mitotic Cells (%),[8],7%
same,Population Normal (%),[8],96%
same,Population Pyknosed Nuclei (%),[8],23%
same,Population Tubulin-Different-Phenotype (%),[8],97%
same,Total Cell Count,[8],58
same,Population Apoptotic (%),[9],91%
same,Population Fragmented Nuclei (%),[9],41%
same,Population Healthy Nuclei (%),[9],15%
same,Population Hoechst High Intensity Objects (%),[9],13%
same,Population Membrane Permeable-Phenotype (%),[9],86%
same,Population Mitochondria Different-Phenotype (%),[9],100%
same,Population Mitotic Cells (%),[9],8%
same,Population Normal (%),[9],86%
same,Population Pyknosed Nuclei (%),[9],42%
same,Population Tubulin-Different-Phenotype (%),[9],100%
same,Total Cell Count,[9],153
same,Population Apoptotic (%),[10],87%
same,Population Fragmented Nuclei (%),[10],13%
same,Population Healthy Nuclei (%),[10],67%
same,Population Hoechst High Intensity Objects (%),[10],15%
same,Population Membrane Permeable-Phenotype (%),[10],96%
same,Population Mitotic Cells (%),[10],12%
same,Population Normal (%),[10],84%
same,Population Pyknosed Nuclei (%),[10],18%
same,Total Cell Count,[10],62
Cc1nc(Nc2n[nH]c3c2CN(C(=O)N[C@H](CN(C)C)c2ccccc2)C3(C)C)c2sccc2n1 [PF-03758309],Population Apoptotic (%),[1],47%
same,Population Fragmented Nuclei (%),[1],9%
same,Population Healthy Nuclei (%),[1],79%
same,Population Hoechst High Intensity Objects (%),[1],2%
same,Population Membrane Permeable-Phenotype (%),[1],9%
same,Population Mitochondria Different-Phenotype (%),[1],21%
same,Population Mitotic Cells (%),[1],52%
same,Population Normal (%),[1],97%
same,Population Pyknosed Nuclei (%),[1],11%
same,Population Tubulin-Different-Phenotype (%),[1],21%
same,Total Cell Count,[1],234
same,Population Apoptotic (%),[2],20%
same,Population Fragmented Nuclei (%),[2],10%
same,Population Healthy Nuclei (%),[2],78%
same,Population Hoechst High Intensity Objects (%),[2],15%
same,Population Membrane Permeable-Phenotype (%),[2],5%
same,Population Mitochondria Different-Phenotype (%),[2],18%
same,Population Mitotic Cells (%),[2],80%
same,Population Normal (%),[2],84%
same,Population Pyknosed Nuclei (%),[2],10%
same,Population Tubulin-Different-Phenotype (%),[2],24%
same,Total Cell Count,[2],118
same,Population Apoptotic (%),[3],53%
same,Population Fragmented Nuclei (%),[3],16%
same,Population Healthy Nuclei (%),[3],54%
same,Population Hoechst High Intensity Objects (%),[3],3%
same,Population Membrane Permeable-Phenotype (%),[3],18%
same,Population Mitochondria Different-Phenotype (%),[3],37%
same,Population Mitotic Cells (%),[3],46%
same,Population Normal (%),[3],97%
same,Population Pyknosed Nuclei (%),[3],28%
same,Population Tubulin-Different-Phenotype (%),[3],75%
same,Total Cell Count,[3],173
same,Population Apoptotic (%),[4],75%
same,Population Fragmented Nuclei (%),[4],20%
same,Population Healthy Nuclei (%),[4],63%
same,Population Hoechst High Intensity Objects (%),[4],18%
same,Population Membrane Permeable-Phenotype (%),[4],12%
same,Population Mitochondria Different-Phenotype (%),[4],59%
same,Population Mitotic Cells (%),[4],25%
same,Population Normal (%),[4],81%
same,Population Pyknosed Nuclei (%),[4],16%
same,Population Tubulin-Different-Phenotype (%),[4],85%
same,Total Cell Count,[4],112
same,Population Apoptotic (%),[5],58%
same,Population Fragmented Nuclei (%),[5],11%
same,Population Healthy Nuclei (%),[5],80%
same,Population Hoechst High Intensity Objects (%),[5],3%
same,Population Membrane Permeable-Phenotype (%),[5],17%
same,Population Mitochondria Different-Phenotype (%),[5],19%
same,Population Mitotic Cells (%),[5],41%
same,Population Normal (%),[5],96%
same,Population Pyknosed Nuclei (%),[5],8%
same,Population Tubulin-Different-Phenotype (%),[5],25%
same,Total Cell Count,[5],292
same,Population Apoptotic (%),[6],38%
same,Population Fragmented Nuclei (%),[6],16%
same,Population Healthy Nuclei (%),[6],71%
same,Population Hoechst High Intensity Objects (%),[6],13%
same,Population Membrane Permeable-Phenotype (%),[6],12%
same,Population Mitochondria Different-Phenotype (%),[6],29%
same,Population Mitotic Cells (%),[6],61%
same,Population Normal (%),[6],86%
same,Population Pyknosed Nuclei (%),[6],12%
same,Population Tubulin-Different-Phenotype (%),[6],33%
same,Total Cell Count,[6],121
same,Population Apoptotic (%),[7],78%
same,Population Fragmented Nuclei (%),[7],25%
same,Population Healthy Nuclei (%),[7],38%
same,Population Hoechst High Intensity Objects (%),[7],12%
same,Population Membrane Permeable-Phenotype (%),[7],44%
same,Population Mitochondria Different-Phenotype (%),[7],64%
same,Population Mitotic Cells (%),[7],21%
same,Population Normal (%),[7],88%
same,Population Pyknosed Nuclei (%),[7],36%
same,Population Tubulin-Different-Phenotype (%),[7],88%
same,Total Cell Count,[7],202
same,Population Apoptotic (%),[8],85%
same,Population Fragmented Nuclei (%),[8],19%
same,Population Healthy Nuclei (%),[8],50%
same,Population Hoechst High Intensity Objects (%),[8],25%
same,Population Membrane Permeable-Phenotype (%),[8],38%
same,Population Mitochondria Different-Phenotype (%),[8],82%
same,Population Mitotic Cells (%),[8],14%
same,Population Normal (%),[8],74%
same,Population Pyknosed Nuclei (%),[8],30%
same,Population Tubulin-Different-Phenotype (%),[8],82%
same,Total Cell Count,[8],121
